The values that follow come from ChEMBL document CHEMBL1133607, “Nonpeptide analogues of dynorphin A(1-8): design, synthesis, and pharmacological evaluation of kappa-selective agonists” (J Med Chem, 2000).

Experiment [1] concerns the target T1, Mu-type opioid receptor (Rattus norvegicus, UniProt P33535). Put plainly: Tested for binding affinity by [3H]diprenorphine displacement for Opioid receptor mu 1 was carried on crude membrane fractions obtained from the whole rat brain minus cerebellum.. It counts as tissue-based. In short, it runs like this: (§1)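 Rat whole-brain (minus cerebellum) crude membranes, 1 mg protein/tube, in 50 mM Tris-HCl pH 7.4 with aprotinin, leupeptin and bacitracin. […] U50,488 and DADLE (300 nM each) saturate κ and δ sites; 1 µM DAMGO defines nonspecific binding. Compounds tested at 10^-11 to 10^-5 M. Ki values are the mean of three experiments in duplicate.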

In experiment [2] the target is T2, Delta-type opioid receptor (Rattus norvegicus, UniProt P33533). Put plainly: Tested for binding affinity by [3H]diprenorphine displacement for Opioid receptor delta 1 are carried on crude membrane fractions obtained from the whole rat brain minus cerebellum. It is filed as tissue-based. In short, it runs like this: (§2)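 Rat whole-brain (minus cerebellum) crude membranes, 1 mg protein/tube, in 50 mM Tris-HCl pH 7.4 with aprotinin, leupeptin and bacitracin. […] U50,488 and DAMGO (300 nM each) saturate κ and µ sites; 1 µM DPDPE defines nonspecific binding. Compounds tested at 10^-11 to 10^-5 M. Ki values are the mean of three experiments in duplicate.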

Experiment [3] deals with Mus musculus. As to the kind of experiment: Antinociceptive activity by measuring effective dose after 10 mg/kg of nor-BNI administered subcutaneously 10 min before agonist administered in mouse. It is filed as functional. The following applies: sc, route subcutaneous. The method, boiled down:
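Male albino Swiss mice (20-25 g) given compound sc in saline with 0.5% CMC (0.1-10 mg/kg) 30 min before testing. nor-BNI 10 mg/kg sc given 10 min before agonist. Acetylcholine-induced abdominal constrictions were counted for 5 min after ip acetylcholine. ED50 is the dose that halves constrictions relative to vehicle.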

The subject of experiment [4] is Mus musculus. Put plainly: Effective dose after 10 mg/kg of nor-BNI administered subcutaneously 10 min before agonist administered in mouse rotarod test. It is filed as functional. Particulars: sc, route subcutaneous. The method, boiled down: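 Male albino Swiss mice received nor-BNI 10 mg/kg sc 10 min before agonist (sc, saline/0.5% CMC). 30 min after agonist, mice were placed on an accelerating rotarod with three trials; failure in any trial counted as impaired. ED50 is […].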

The target of experiment [5] is Kappa-type opioid receptor (Cavia porcellus, UniProt P41144). Put plainly: Displacement of [3H]-U-69,593 from Opioid receptor kappa 1 in guinea pig cerebellar.
The target in experiment [6] is T1, Mu-type opioid receptor. Put plainly: Displacement of [3H]diprenorphine from opioid receptor mu 1 on crude membrane fractions obtained from whole rat brain (minus cerebellum). It is filed as tissue-based. The method, boiled down: as §1
The target in experiment [7] is T2, Delta-type opioid receptor. Put plainly: Displacement of [3H]diprenorphine opioid receptor delta 1 on crude membrane fractions obtained from the whole rat brain (minus cerebellum). It counts as tissue-based. The method, boiled down: as §2
For the next experiment, the species on record is Cavia porcellus. Put plainly: (§3) Ratio of affinity towards delta to kappa opioid receptor.
Experiment [8] deals with Opioid receptors; mu & kappa (UniProt P41145+P35372). As to the kind of experiment: Ratio of affinity towards mu and kappa opioid receptors. It is filed as protein assay.
For experiment [9], the target named is Opioid receptors; delta & kappa (Homo sapiens) (UniProt P41145+P41143). The experiment is described as §3. It is filed as protein assay.
Sequence of Opioid receptors; delta & kappa (Homo sapiens) (P41143 whole entry, looked up): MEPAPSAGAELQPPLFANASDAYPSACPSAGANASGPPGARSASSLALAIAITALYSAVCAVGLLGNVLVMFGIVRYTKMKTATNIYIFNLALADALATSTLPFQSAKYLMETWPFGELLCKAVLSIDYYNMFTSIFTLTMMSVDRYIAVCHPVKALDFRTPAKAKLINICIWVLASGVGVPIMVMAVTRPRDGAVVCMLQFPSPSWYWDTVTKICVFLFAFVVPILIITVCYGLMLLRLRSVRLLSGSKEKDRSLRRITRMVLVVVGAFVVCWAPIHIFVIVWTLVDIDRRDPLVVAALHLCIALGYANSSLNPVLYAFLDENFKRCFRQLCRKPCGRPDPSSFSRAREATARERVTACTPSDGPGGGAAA
Sequence of Opioid receptors; delta & kappa (Homo sapiens) (P41145 whole entry, looked up): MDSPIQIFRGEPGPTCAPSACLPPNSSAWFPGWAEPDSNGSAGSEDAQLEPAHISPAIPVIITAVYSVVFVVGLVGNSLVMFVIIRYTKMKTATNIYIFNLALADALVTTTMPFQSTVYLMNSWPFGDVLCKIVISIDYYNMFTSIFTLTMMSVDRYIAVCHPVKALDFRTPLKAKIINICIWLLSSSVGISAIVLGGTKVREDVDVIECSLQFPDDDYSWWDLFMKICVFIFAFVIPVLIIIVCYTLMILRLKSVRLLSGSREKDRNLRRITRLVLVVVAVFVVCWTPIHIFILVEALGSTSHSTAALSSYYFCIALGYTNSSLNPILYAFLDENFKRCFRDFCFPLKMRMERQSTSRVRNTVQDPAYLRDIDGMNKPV

Sequence of Kappa-type opioid receptor (P41144 whole entry): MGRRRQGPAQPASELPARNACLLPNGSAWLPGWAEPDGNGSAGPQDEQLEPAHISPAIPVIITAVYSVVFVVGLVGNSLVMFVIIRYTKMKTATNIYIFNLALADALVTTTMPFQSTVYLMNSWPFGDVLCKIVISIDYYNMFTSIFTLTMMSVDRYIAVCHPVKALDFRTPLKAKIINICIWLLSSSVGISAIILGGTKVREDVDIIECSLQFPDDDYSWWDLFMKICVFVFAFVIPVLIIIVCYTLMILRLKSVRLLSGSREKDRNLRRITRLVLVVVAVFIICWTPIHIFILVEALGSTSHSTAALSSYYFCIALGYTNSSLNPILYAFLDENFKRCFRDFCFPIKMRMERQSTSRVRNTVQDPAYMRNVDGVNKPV
Sequence of Opioid receptors; mu & kappa (P35372 whole entry, looked up): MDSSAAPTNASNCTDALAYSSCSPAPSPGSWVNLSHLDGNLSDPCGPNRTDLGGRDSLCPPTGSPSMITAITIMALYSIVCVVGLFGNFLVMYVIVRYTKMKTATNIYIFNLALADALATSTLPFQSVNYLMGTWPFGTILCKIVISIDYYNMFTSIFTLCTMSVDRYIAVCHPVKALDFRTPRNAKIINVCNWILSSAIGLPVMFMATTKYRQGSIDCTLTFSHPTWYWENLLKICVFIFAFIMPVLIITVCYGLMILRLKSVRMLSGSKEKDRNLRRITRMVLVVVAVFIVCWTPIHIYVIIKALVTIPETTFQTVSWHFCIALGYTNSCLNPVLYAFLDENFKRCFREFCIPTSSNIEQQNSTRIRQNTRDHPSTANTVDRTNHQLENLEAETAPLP
Sequence of Opioid receptors; mu & kappa (P41145 whole entry, looked up): as the sequence (P41145 whole entry, looked up) above
T1 sequence (P33535 whole entry): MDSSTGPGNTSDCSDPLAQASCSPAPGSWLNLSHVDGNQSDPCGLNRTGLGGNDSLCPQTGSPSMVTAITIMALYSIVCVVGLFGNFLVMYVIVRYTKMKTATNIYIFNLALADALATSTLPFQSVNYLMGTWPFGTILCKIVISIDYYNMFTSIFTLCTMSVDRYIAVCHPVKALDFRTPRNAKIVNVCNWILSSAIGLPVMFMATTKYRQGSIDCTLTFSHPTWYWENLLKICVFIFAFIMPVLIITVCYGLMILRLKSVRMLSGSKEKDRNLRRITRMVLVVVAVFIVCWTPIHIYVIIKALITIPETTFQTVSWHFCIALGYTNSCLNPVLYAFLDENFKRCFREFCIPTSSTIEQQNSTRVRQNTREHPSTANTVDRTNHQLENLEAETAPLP
T2 sequence (P33533 whole entry): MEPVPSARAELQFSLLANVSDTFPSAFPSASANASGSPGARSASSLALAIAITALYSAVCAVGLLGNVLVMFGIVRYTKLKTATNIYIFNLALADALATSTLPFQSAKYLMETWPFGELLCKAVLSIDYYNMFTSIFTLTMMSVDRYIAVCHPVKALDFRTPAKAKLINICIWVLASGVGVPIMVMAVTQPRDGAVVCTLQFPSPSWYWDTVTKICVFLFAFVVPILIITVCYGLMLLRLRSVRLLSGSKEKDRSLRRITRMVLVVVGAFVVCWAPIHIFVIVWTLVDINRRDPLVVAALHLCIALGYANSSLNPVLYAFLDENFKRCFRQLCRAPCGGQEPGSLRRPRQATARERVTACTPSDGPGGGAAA

Regarding `COC(=O)[C@]1(c2ccccc2)C[C@@H]1CN1CC[C@@]2(C)c3cc(O)ccc3CC1[C@@H]2C`, the Ki (on Mu-type opioid receptor [1]; in experiment [2]) was > 25000 nM in each case.

With `CCCCC(=N)NCCCCCNC(=O)C(CC(C)C)NC(=O)CNC(=O)[C@]1(c2ccccc2)CC1CN1CC[C@@]2(C)c3cc(O)ccc3CC1C2C` (some centres not stated), the results for the ED50 in the experiment on Mus musculus [3] and in the experiment on Mus musculus [4] were 0.88 mg/kg and 9.2 mg/kg, respectively. The Ki in [5] was 6.7 nM; on Mu-type opioid receptor [6], 2530 nM; in experiment [7] it was 2750 nM.

On to `CCCC(=N)NCCCCCNC(=O)C(CC(C)C)NC(=O)CNC(=O)[C@]1(c2ccccc2)CC1CN1CC[C@@]2(C)c3cc(O)ccc3CC1C2C` (some centres not stated), for which the Ki in experiment [5] stood at 65.3 nM; on Mu-type opioid receptor [6] it was 7190 nM; in experiment [7], 5210 nM. The Selectivity ratio in the experiment listed under Cavia porcellus amounted to 79.8; in [8] it was 110.

On to `CCCCC(=N)NCCCCCCNC(=O)C(CC(C)C)NC(=O)CNC(=O)[C@]1(c2ccccc2)CC1CN1CC[C@@]2(C)c3cc(O)ccc3CC1C2C` (some centres not stated), for which the 50% effective dose (ED50) with Mus musculus [3] came out at 1.1 mg/kg; with Mus musculus [4], 11.9 mg/kg. Moreover, the Ki in [5] is 5.3 nM; on Mu-type opioid receptor [6], 2150 nM; in experiment [7], 2230 nM.

Consider `CC(C)CC(NC(=O)CNC(=O)[C@]1(c2ccccc2)CC1CN1CC[C@@]2(C)c3cc(O)ccc3CC1C2C)C(=O)NCCCCCN` (some centres not stated), for which the Ki in experiment [5] was determined as 246 nM; at Mu-type opioid receptor [6], 10900 nM; in experiment [7], 9580 nM. Further, the values for the Selectivity ratio (in the experiment filed under Cavia porcellus; in experiment [8]) were 38.9 and 44.4, respectively.

Take `CCC(=N)NCCCCCCNC(=O)C(CC(C)C)NC(=O)CNC(=O)[C@]1(c2ccccc2)CC1CN1CC[C@@]2(C)c3cc(O)ccc3CC1C2C` (some centres not stated): the Ki was 46.9 nM in [5], 4210 nM on Mu-type opioid receptor [6] and 5060 nM in experiment [7]. Moreover, the Selectivity ratio in the experiment filed under Cavia porcellus was 108; in experiment [8], 89.8.

With `CC(C)CC(NC(=O)[C@]1(c2ccccc2)CC1CN1CC[C@@]2(C)c3cc(O)ccc3CC1C2C)C(=O)NCCCCCCN` (some centres not stated), the Ki in [5] amounted to 242 nM; at Mu-type opioid receptor [6], 3080 nM; in [7] it was 3420 nM. In addition, the Ratio in experiment [9] was found to be 14.1. Besides, the Selectivity ratio in experiment [8] turned out to be 12.7.

`CCCCC(=N)NCCCNC(=O)C(CC(C)C)NC(=O)CNC(=O)[C@]1(c2ccccc2)CC1CN1CC[C@@]2(C)c3cc(O)ccc3CC1C2C` (some centres not stated): the Ki in [5] turned out to be 18 nM; at Mu-type opioid receptor [6], 3460 nM; in [7] it was 4950 nM. In addition, the Selectivity ratio in the experiment listed under Cavia porcellus turned out to be 275; in experiment [8], 192.

For `CC(C)CC(NC(=O)[C@]1(c2ccccc2)CC1CN1CC[C@@]2(C)c3cc(O)ccc3CC1C2C)C(=O)NCCCCCCN=C(N)N` (some centres not stated), the Ki in [5] amounted to 139 nM; on Mu-type opioid receptor [6], 2630 nM; in experiment [7], 2830 nM. Moreover, the Selectivity ratio was determined as 20.3 in the experiment filed under Cavia porcellus and 18.9 in [8].

For `CCCCC(=N)NCCCCNC(=O)C(CC(C)C)NC(=O)CNC(=O)[C@]1(c2ccccc2)CC1CN1CC[C@@]2(C)c3cc(O)ccc3CC1C2C` (some centres not stated), the Ki in [5] amounted to 10.2 nM; at Mu-type opioid receptor [6] it was 3310 nM; in [7], 3660 nM. The Selectivity ratio amounted to 359 in the experiment listed under Cavia porcellus and 325 in [8].

Turning to `CCC(=N)NCCCCNC(=O)C(CC(C)C)NC(=O)CNC(=O)[C@]1(c2ccccc2)CC1CN1CC[C@@]2(C)c3cc(O)ccc3CC1C2C` (some centres not stated), the Ki in experiment [5] is 176 nM; on Mu-type opioid receptor [6], 7480 nM; in experiment [7] it was 9700 nM. Moreover, the Selectivity ratio in the experiment filed under Cavia porcellus was 55.2; in experiment [8] it was 42.6.

Turning to `CC(C)CC(NC(=O)CNC(=O)[C@]1(c2ccccc2)CC1CN1CC[C@@]2(C)c3cc(O)ccc3CC1C2C)C(=O)NCCCCN` (some centres not stated), the Ki in [5] was 270 nM; at Mu-type opioid receptor [6], 13200 nM; in experiment [7], 10500 nM. In addition, the Selectivity ratio in the experiment listed under Cavia porcellus came to 38.7; in experiment [8], 49.1.

`CCCC(=N)NCCCCCCNC(=O)C(CC(C)C)NC(=O)[C@]1(c2ccccc2)CC1CN1CC[C@@]2(C)c3cc(O)ccc3CC1C2C` (some centres not stated): the Ki in experiment [5] came to 122 nM; at Mu-type opioid receptor [6], 1900 nM; in experiment [7], 3460 nM. For the same molecule, the Selectivity ratio in the experiment listed under Cavia porcellus amounted to 28.4; in experiment [8] it was 15.6.
